From ChEMBL document CHEMBL1149790, “Synthesis of some novel thiourea derivatives obtained from 5-[(4-aminophenoxy)methyl]-4-alkyl/aryl-2,4-dihydro-3H-1,2,4-triazole-3-thiones and evaluation as antiviral/anti-HIV and anti-tuberculosis agents” (Eur J Med Chem, 2008)
≈ marks a conversion by molar mass, not a printed value. Calls of active or inactive are those of the source. The calls are words filed in the database; no cut-off is given here.

Assays:
Human alphaherpesvirus 3 [1] = test: Antiviral activity against TK- VZV 07/1 infected HEL cells assessed as reduction in virus plaque formation; format: functional, organism-based; conditions: Human alphaherpesvirus 3, 07/1, HEL
Human respirovirus 3 = test: Antiviral activity against Parainfluenza 3 virus in african green monkey Vero cells assessed as reduction of virus-induced cytopathogenicity; format: functional
Procedure, shortened: (§1)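 Confluent cell monolayers (E6SM, HEL, HeLa or Vero, per line) inoculated with 100 CCID50 virus; 1 h adsorption, residual virus removed, then incubated with compound at 400, 200, 100 … µg/ml. Cytopathicity scored once complete in untreated virus controls; MIC = concentration inhibiting virus-induced cytopathicity.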

[2] = test system: Respiratory syncytial virus; test: Antiviral activity against respiratory syncytial virus in human HeLa cells assessed as inhibition of virus-induced cytopathogenicity; format: functional; procedure, shortened: as §1
Human alphaherpesvirus 1 [3] = test: Antiviral activity against thymidine kinase deficient and acyclovir resistant HSV1 KOS in human HEL cells assessed as reduction of virus-induced cytopathogenicity; format: functional; conditions: Human alphaherpesvirus 1, KOS; procedure, shortened: as §1
[4] = test system: Vesicular stomatitis virus; test: Antiviral activity against in Vesicular stomatitis virus in human HEL cells assessed as reduction of virus-induced cytopathogenicity; format: functional; procedure, shortened: as §1
[5] = test system: Vesicular stomatitis virus; test: Antiviral activity against vesicular stomatitis virus in human HeLa cells assessed as inhibition of virus-induced cytopathogenicity; format: functional; procedure, shortened: as §1
Human alphaherpesvirus 1 [6] = test: Antiviral activity against HSV1 KOS in human E6SM cells assessed as reduction of virus-induced cytopathogenicity; format: functional; conditions: Human alphaherpesvirus 1, KOS; procedure, shortened: as §1
[7] = test system: Vesicular stomatitis virus; test: Antiviral activity against in Vesicular stomatitis virus in human E6SM cells assessed as reduction of virus-induced cytopathogenicity; format: functional; procedure, shortened: as §1
[8] = Cytotoxicity against human HeLa cells; format: cell-based
Procedure, shortened: (§2)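 Uninfected cell cultures exposed to test compounds alongside antiviral assays; minimum cytotoxic concentration (MCC) = concentration causing a microscopically detectable alteration of cell morphology.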

Human betaherpesvirus 5 [9] = test: Antiviral activity against human cytomegalovirus AD169 infected HEL cells assessed as reduction in virus plaque formation; format: functional, organism-based; conditions: Human betaherpesvirus 5, AD169, HEL
[10] = Cytotoxicity against human HEL cells assessed as alteration of cell morphology; format: cell-based; procedure, shortened: as §2
Punta Toro virus = test: Antiviral activity against Punta Toro virus in african green monkey Vero cells assessed as reduction of virus-induced cytopathogenicity; format: functional; procedure, shortened: as §1
[11] = test system: Mammalian orthoreovirus 1; test: Antiviral activity against Reo virus 1 in african green monkey Vero cells assessed as reduction of virus-induced cytopathogenicity; format: functional; procedure, shortened: as §1
Coxsackievirus B4 [12] = test: Antiviral activity against Coxsackie virus B4 in african green monkey Vero cells assessed as reduction of virus-induced cytopathogenicity; format: functional; conditions: Enterovirus B; procedure, shortened: as §1
Coxsackievirus B4 [13] = test: Antiviral activity against Coxsackie virus B4 in human HeLa cells assessed as inhibition of virus-induced cytopathogenicity; format: functional; conditions: Enterovirus B; procedure, shortened: as §1
Human betaherpesvirus 5 [14] = test: Antiviral activity against human cytomegalovirus Davis infected HEL cells assessed as reduction in virus plaque formation; format: functional, organism-based; conditions: Human betaherpesvirus 5, Davis
Human alphaherpesvirus 1 [15] = test: Antiviral activity against thymidine kinase deficient and acyclovir resistant HSV1 KOS in human E6SM cells assessed as reduction of virus-induced cytopathogenicity; format: functional; conditions: Human alphaherpesvirus 1, KOS; procedure, shortened: as §1
[16] = (§3) Cytotoxicity against human E6SM cells; format: cell-based; conditions: E6SM cells; procedure, shortened: as §2
Vero = test: Cytotoxicity against african green monkey Vero cells; format: cell-based; conditions: chlorocebus sabaeus; procedure, shortened: as §2
[17] = Cytotoxicity against human MT4 cells by MTT assay; format: cell-based
Procedure, shortened: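 Mock-infected MT-4 cells (6 × 10⁵ cells/ml) with serial five-fold compound dilutions in triplicate; MTT reduction read at 540 and 690 nm after 5 days, median OD of three wells; CC50 = concentration reducing OD540 of mock-infected control by 50%.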

Sindbis virus = test: Antiviral activity against Sindbis virus in african green monkey Vero cells assessed as reduction of virus-induced cytopathogenicity; format: functional; procedure, shortened: as §1
Human alphaherpesvirus 1 [18] = test: Antiviral activity against HSV1 KOS in human HEL cells assessed as reduction of virus-induced cytopathogenicity; format: functional; conditions: Human alphaherpesvirus 1, KOS; procedure, shortened: as §1
Human alphaherpesvirus 3 [19] = test: Antiviral activity against TK+ VZV OKA infected HEL cells assessed as reduction in virus plaque formation; format: functional, organism-based; conditions: Human alphaherpesvirus 3, OKA
Human alphaherpesvirus 2 [20] = test: Antiviral activity against HSV2 G in human HEL cells assessed as reduction of virus-induced cytopathogenicity; format: functional; conditions: Human alphaherpesvirus 2, G; procedure, shortened: as §1
[21] = Cytotoxicity against human HEL cells assessed as reduction of cell growth; format: cell-based
Procedure, shortened: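 HEL cells; CC50 = compound concentration reducing cell growth by 50%.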

Human alphaherpesvirus 2 [22] = test: Antiviral activity against HSV2 G in human E6SM cells assessed as reduction of virus-induced cytopathogenicity; format: functional; conditions: Human alphaherpesvirus 2, G; procedure, shortened: as §1
[23] = test system: Mycobacterium tuberculosis; test: Antitubercular activity against Mycobacterium tuberculosis H37Rv at 6.25 ug/ml by MABA assay; format: functional
[24] = test system: Human immunodeficiency virus 2; test: Antiviral activity against HIV2 ROD in human MT4 cells assessed as protection against virus-induced cytopathogenicity by MTT assay; format: functional, organism-based; design: Activity: concentration or dose not given beside the values; conditions: for IC50: Human immunodeficiency virus 2, ROD, MT4
Procedure, shortened: (§4)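 MT-4 cells at 6 × 10⁵ cells/ml infected with HIV-1 IIIB or HIV-2 ROD at 100–300 CCID50; compounds in serial five-fold dilutions, triplicate mock- and virus-infected wells. MTT viability read at 540 and 690 nm after 5 days, median OD of three wells; EC50 = 50% protection from viral cytopathic effect.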

[25] = test system: Human immunodeficiency virus 1; test: Antiviral activity against HIV1 3B in human MT4 cells assessed as protection against virus-induced cytopathogenicity by MTT assay; format: functional, organism-based; design: Activity: concentration or dose not given beside the values; conditions: for IC50: Human immunodeficiency virus 1, 3B, MT4; procedure, shortened: as §4
E6SM = test: as §3; format: cell-based; conditions: e6sm; procedure, shortened: as §2

Compound | MIC (Human respirovirus 3) | MIC [2] | MIC (Human alphaherpesvirus 1 [3]) | MIC [4] | MIC [5] | MIC (Human alphaherpesvirus 1 [6]) | MIC [7] | MCC [8] | MCC [10] | MIC (Punta Toro virus) | MIC [11] | MIC (Coxsackievirus B4 [12]) | MIC (Coxsackievirus B4 [13]) | MIC (Human alphaherpesvirus 1 [15]) | Activity (Vero) | CC50 [17] | MIC (Sindbis virus) | MIC (Human alphaherpesvirus 1 [18]) | MIC (Human alphaherpesvirus 2 [20]) | MIC (Human alphaherpesvirus 2 [22]) | further results
C=CCn1c(COc2ccc(NC(=S)Nc3ccccc3)cc2)n[nH]c1=S | > 16 µg/mL | > 16 µg/mL | > 80 µg/mL | 80 µg/mL (≈ 201 µM) | > 16 µg/mL | > 80 µg/mL | 80 µg/mL (≈ 201 µM) | 80 µg/mL | 400 µg/mL | > 16 µg/mL | > 16 µg/mL | 16 µg/mL (≈ 40.2 µM) | > 16 µg/mL | > 80 µg/mL | 80 µg/mL | 23.2 µg/mL (≈ 58.4 µM) | > 16 µg/mL | > 80 µg/mL | > 80 µg/mL | > 80 µg/mL | EC50 (Human alphaherpesvirus 3 [1]): 26.8 µg/mL (≈ 67.4 µM); EC50 (Human betaherpesvirus 5 [9]): 45 µg/mL (≈ 113 µM); EC50 (Human betaherpesvirus 5 [14]): 45 µg/mL (≈ 113 µM); MCC [16]: 400 µg/mL; EC50 (Human alphaherpesvirus 3 [19]): 9.9 µg/mL (≈ 24.9 µM); CC50 [21]: 42 µg/mL (≈ 106 µM); inhibition at 6.25 µg/mL [23]: 79%; Activity [24]: 22.5%; IC50 [24]: > 20.3 µg/mL; Activity [25]: 19%; IC50 [25]: > 20.2 µg/mL
CCCCCCNC(=S)Nc1ccc(-c2n[nH]c(=S)n2CCCCCC)cc1 | > 3.2 µg/mL | > 3.2 µg/mL | > 3.2 µg/mL | > 3.2 µg/mL | > 3.2 µg/mL | > 3.2 µg/mL | > 3.2 µg/mL | 16 µg/mL | 16 µg/mL | > 3.2 µg/mL | > 3.2 µg/mL | > 3.2 µg/mL | > 3.2 µg/mL | > 3.2 µg/mL | 16 µg/mL | 1.71 µg/mL (≈ 4.07 µM) | > 3.2 µg/mL | > 3.2 µg/mL | > 3.2 µg/mL | > 3.2 µg/mL | Activity (E6SM): 16 µg/mL; Activity [24]: 1%; IC50 [24]: > 1.71 µg/mL; Activity [25]: 3%; IC50 [25]: > 1.71 µg/mL
Cn1c(COc2ccc(NC(=S)Nc3ccccc3)cc2)n[nH]c1=S | > 80 µg/mL | > 400 µg/mL | > 80 µg/mL | > 80 µg/mL | > 400 µg/mL | > 80 µg/mL | > 80 µg/mL | > 400 µg/mL | 400 µg/mL | > 80 µg/mL | > 80 µg/mL | > 80 µg/mL | > 400 µg/mL | > 80 µg/mL | 400 µg/mL | ≥ 87.8 µg/mL | > 80 µg/mL | > 80 µg/mL | > 80 µg/mL | > 80 µg/mL | EC50 (Human alphaherpesvirus 3 [1]): 38 µg/mL (≈ 102 µM); EC50 (Human betaherpesvirus 5 [9]): 66 µg/mL (≈ 178 µM); EC50 (Human betaherpesvirus 5 [14]): 49 µg/mL (≈ 132 µM); MCC [16]: 400 µg/mL; EC50 (Human alphaherpesvirus 3 [19]): 33 µg/mL (≈ 88.8 µM); CC50 [21]: > 50 µg/mL; inhibition at 6.25 µg/mL [23]: 70%; Activity [24]: 6.5%; IC50 [24]: > 87.8 µg/mL; Activity [25]: 3.5%; IC50 [25]: > 98.9 µg/mL
C=CCn1c(COc2ccc(N)cc2)n[nH]c1=S | > 80 µg/mL | > 400 µg/mL | > 400 µg/mL | > 400 µg/mL | > 400 µg/mL | > 400 µg/mL | > 400 µg/mL | > 400 µg/mL | > 400 µg/mL | > 80 µg/mL | > 80 µg/mL | > 80 µg/mL | > 400 µg/mL | > 400 µg/mL | 400 µg/mL | > 125 µg/mL | > 80 µg/mL | > 400 µg/mL | 240 µg/mL (≈ 915 µM) | 240 µg/mL (≈ 915 µM) | EC50 (Human alphaherpesvirus 3 [1]): > 100 µg/mL; EC50 (Human betaherpesvirus 5 [9]): > 100 µg/mL; EC50 (Human betaherpesvirus 5 [14]): > 100 µg/mL; MCC [16]: > 400 µg/mL; EC50 (Human alphaherpesvirus 3 [19]): > 100 µg/mL; CC50 [21]: > 50 µg/mL; Activity [23]: inactive; Activity [24]: 9%; IC50 [24]: > 125 µg/mL; Activity [25]: 3.5%; IC50 [25]: > 125 µg/mL
